Experimental data reported in ChEMBL document CHEMBL3108689, “Stilbenes as κ-selective, non-nitrogenous opioid receptor antagonists” (J Nat Prod, 2014).

How the values were obtained:
[1] = target: Delta-type opioid receptor (Homo sapiens) (UniProt P41143); assay: Competitive antagonist activity against human delta opioid receptor overexpressed in CHO cells assessed as inhibition of DPDPE-stimulated [35S]GTP-gamma-S binding by liquid scintillation counting; format: functional, cell-based
Method in brief: (§1)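 CHO cells overexpressing human μ, δ or κ opioid receptor; membrane homogenates (20–40 μg protein) incubated 1 h at room temperature with 0.1 nM [35S]GTP-γ-S and 1 μM GDP in 50 mM HEPES pH 7.4, in duplicate. Agonist concentration–response curves run with or without one test-compound concentration (screen at 10 μM). Filtration, scintillation counting, normalized to basal; EC50 by four-parameter logistic; Ke = [L]/(DR − 1).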

[2] = target: Mu-type opioid receptor (Homo sapiens) (UniProt P35372); assay: Competitive antagonist activity against human Mu opioid receptor overexpressed in CHO cells assessed as inhibition of DAMGO-stimulated [35S]GTP-gamma-S binding by liquid scintillation counting; format: functional, cell-based; method in brief: as §1
[3] = target: Kappa-type opioid receptor (Homo sapiens) (UniProt P41145); assay: Competitive antagonist activity against human kappa opioid receptor overexpressed in CHO cells assessed as inhibition of U69,593-stimulated [35S]GTP-gamma-S binding by liquid scintillation counting; format: functional, cell-based; method in brief: as §1
Homo sapiens [4] = species on record: Homo sapiens; assay: Selectivity ratio of Ke(app) for human Mu opioid receptor to ratio of Ke(app) for human kappa opioid receptor
Homo sapiens [5] = species on record: Homo sapiens; assay: Selectivity ratio of Ke(app) for human delta opioid receptor to ratio of Ke(app) for human kappa opioid receptor

Ke [1] [µM]	Ke [2] [µM]	Ke [3] [µM]	Ratio (Homo sapiens [4])	Ratio (Homo sapiens [5])	SMILES
> 10	> 10	> 10	–	–	COc1cc(/C=C/c2ccc(OC)c(OC)c2CC=C(C)C)c(C/C=C(\C)CCC=C(C)C)c(OC)c1
> 10	> 10	> 10	–	–	CC(C)=CCc1c(O)cc(/C=C/c2ccc(O)cc2)cc1O
> 10	> 10	> 10	–	–	CC(C)=CCc1c(O)cc(/C=C/c2ccc(O)c(O)c2)cc1O
> 10	> 10	> 10	–	–	COc1cc(/C=C/c2ccc(OC)c(OC)c2)c(C/C=C(\C)CCC=C(C)C)c(OC)c1
> 10	> 10	> 10	–	–	COc1cc(/C=C/c2ccc(OC)c(O)c2CC=C(C)C)c(C/C=C(\C)CCC=C(C)C)c(OC)c1
2.9	0.57	0.2	2.9	14.5	CC(C)=CCC/C(C)=C/Cc1c(O)cc(O)cc1/C=C/c1ccc(O)c(O)c1CC=C(C)C
> 10	> 10	> 10	–	–	CC(C)=CCC/C(C)=C/Cc1c(O)cc(/C=C/c2ccc(O)c(O)c2)cc1O
> 10	> 10	0.15	> 67	> 67	COc1cc(/C=C/c2cc(O)c(O)c(CC=C(C)C)c2)c(C/C=C(\C)CCC=C(C)C)c(OC)c1
> 10	> 10	> 10	–	–	CC(C)=CCC/C(C)=C/Cc1c(O)cc(O)cc1/C=C/c1ccc(O)c(O)c1
> 10	> 10	> 10	–	–	COc1cc(/C=C/c2ccc(O)c(O)c2)c(C/C=C(\C)CCC=C(C)C)c(OC)c1
6	3	9	0.33	0.67	CC(C)=CCC/C(C)=C/CC/C(C)=C/Cc1c(O)cc(/C=C/c2ccc(O)cc2)cc1O
